Source: ChEMBL document CHEMBL3526054, “Substituted imidazole of 5-fluoro-2-[4-[(2-phenyl-1H-imidazol-5-yl)methyl]-1-piperazinyl]pyrimidine Inactivates cytochrome P450 2D6 by protein adduction” (Drug Metab Dispos, 2011)

What was measured:
Cytochrome P450 2D6 [1] = molecular target: T1, Cytochrome P450 2D6 (Homo sapiens, UniProt P10635); assay: Partition ratio of […] assessed as number of molecules of compound metabolized per molecule of inactivated enzyme after 60 mins by HPLC analysis; type: ADME; conditions: recombinant enzyme, 1 h
Cytochrome P450 2C19 = Cytochrome P450 2C19 (Homo sapiens, UniProt P33261); assay: Drug metabolism assessed as CYP2C19 (unknown origin)-mediated retention time of metabolite by LC-MS/MS analysis in presence of NADPH; type: ADME
Cytochrome P450 2C9 = Cytochrome P450 2C9 (Homo sapiens, UniProt P11712); assay: Drug metabolism assessed as CYP2C9 (unknown origin)-mediated retention time of metabolite by LC-MS/MS analysis in presence of NADPH; type: ADME
Cytochrome P450 2D6 [2] = molecular target: T1, Cytochrome P450 2D6; assay: Covalent binding affinity to human CYP2D6 with P450 reductase assessed per nmol of enzyme after 60 mins by protein precipitation and scintillation counting analysis in presence of NADPH; conditions: 1 h
CYP2D6 [3] = molecular target: T2, CYP2D6 (Homo sapiens, UniProt P10635); assay: Inhibition of catalytic activity of recombinant human CYP2D6 expressed in Escherichia coli co-expressing P450 reductase assessed as loss of native heme in hemochrome at 16 uM after <15 mins by hemochrome assay in presence of NADPH; type: ADME
Outline: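 Purified CYP2D6 (1 μM) with 2 μM reductase, 30 μM dilauroyl-PC, catalase, SOD and 16 μM compound in 100 mM KPi pH 7.4, incubated 0–40 min with an NADPH-generating system. Controls lacked compound or NADPH system. Quenched in detergent buffer, then pyridine (22%) and NaOH (0.01 N, final) added. Dithionite-reduced spectrum 520–620 nm; heme from A557–A575 (32.4 mM⁻¹cm⁻¹), relative to time 0.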

CYP2D6 [4] = molecular target: T2, CYP2D6; assay: Inhibition of catalytic activity of recombinant human CYP2D6 expressed in Escherichia coli co-expressing P450 reductase assessed as loss of ability to bind CO at 16 uM after <15 mins by […] in presence of NADPH; type: ADME
Outline: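 Purified CYP2D6 (1 μM) reconstituted with 2 μM P450 reductase, 30 μM dilauroyl-PC, catalase and SOD in 100 mM KPi pH 7.4, with 16 μM compound and an NADPH-generating system. Incubated up to 25 min. Controls lacked compound or NADPH system. Quenched with detergent buffer. Reduced-CO difference spectrum read 400–500 nm; P450 from A450–A475 (91 mM⁻¹cm⁻¹), expressed relative to time 0.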

Cytochrome P450 2D6 [5] = molecular target: T1, Cytochrome P450 2D6; assay: Binding affinity to recombinant human CYP2D6 expressed in Escherichia coli co-expressing P450 reductase by spectral analysis; type: ADME; conditions: read-out: Ks
Outline: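 Purified recombinant CYP2D6 (from E. coli), 1 μM in 100 mM potassium phosphate pH 7.4, split between two cuvettes at room temperature. Ligand (0.05–16 μM, in water) titrated into the sample cuvette, solvent into the reference. Difference spectra recorded 350–500 nm. ΔA430–395 plotted against concentration. Ks obtained by nonlinear fit to the quadratic tight-binding equation.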

CYP2D6 [6] = molecular target: T2, CYP2D6; assay: (§1) Inhibition of catalytic activity of recombinant human CYP2D6 expressed in Escherichia coli co-expressing P450 reductase assessed as hydroxybufuralol activity at 16 uM after <15 mins by HPLC analysis in presence of NADPH; type: ADME; conditions: probe bufuralol (hydroxybufuralol formation)
CYP2D6 [7] = molecular target: T2, CYP2D6; assay: Inhibition of catalytic activity of […] assessed as loss of native heme in hemochrome at 16 uM after <15 mins by HPLC analysis in presence of NADPH; type: ADME
Cytochrome P450 2D6 [8] = molecular target: T1, Cytochrome P450 2D6; assay: Covalent binding affinity to human CYP2D6 with P450 reductase assessed per nmol of enzyme after 60 mins by protein precipitation and scintillation counting analysis in absence of NADPH; conditions: 1 h
Cytochrome P450 2D6 [9] = molecular target: T1, Cytochrome P450 2D6; assay: Drug metabolism assessed as human CYP2D6 with P450 reductase-mediated retention time of metabolite by LC-MS/MS analysis in presence of NADPH; type: ADME
Cytochrome P450 2D6 [10] = molecular target: T1, Cytochrome P450 2D6; assay: Inhibition of CYP2D6 (unknown origin); type: ADME
Cytochrome P450 2D6 [11] = molecular target: T1, Cytochrome P450 2D6; assay: as §1; type: ADME; conditions: recombinant enzyme, 0.25 h, 16 µM

T2 sequence (P10635 whole entry): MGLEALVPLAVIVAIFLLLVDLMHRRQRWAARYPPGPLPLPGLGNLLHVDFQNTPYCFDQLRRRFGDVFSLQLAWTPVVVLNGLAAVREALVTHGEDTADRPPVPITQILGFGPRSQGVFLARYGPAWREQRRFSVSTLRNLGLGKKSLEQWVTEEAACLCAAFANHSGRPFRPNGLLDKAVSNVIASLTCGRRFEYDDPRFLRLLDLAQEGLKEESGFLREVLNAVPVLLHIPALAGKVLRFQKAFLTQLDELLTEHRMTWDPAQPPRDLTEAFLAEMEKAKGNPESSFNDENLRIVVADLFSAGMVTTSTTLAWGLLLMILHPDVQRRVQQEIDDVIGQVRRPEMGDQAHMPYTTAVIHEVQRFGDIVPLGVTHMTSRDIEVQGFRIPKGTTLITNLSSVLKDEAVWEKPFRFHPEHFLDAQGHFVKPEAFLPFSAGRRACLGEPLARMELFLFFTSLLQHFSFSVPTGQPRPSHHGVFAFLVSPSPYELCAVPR
T1 sequence (P10635 whole entry): as above
Cytochrome P450 2C9, sequence (P11712 whole entry): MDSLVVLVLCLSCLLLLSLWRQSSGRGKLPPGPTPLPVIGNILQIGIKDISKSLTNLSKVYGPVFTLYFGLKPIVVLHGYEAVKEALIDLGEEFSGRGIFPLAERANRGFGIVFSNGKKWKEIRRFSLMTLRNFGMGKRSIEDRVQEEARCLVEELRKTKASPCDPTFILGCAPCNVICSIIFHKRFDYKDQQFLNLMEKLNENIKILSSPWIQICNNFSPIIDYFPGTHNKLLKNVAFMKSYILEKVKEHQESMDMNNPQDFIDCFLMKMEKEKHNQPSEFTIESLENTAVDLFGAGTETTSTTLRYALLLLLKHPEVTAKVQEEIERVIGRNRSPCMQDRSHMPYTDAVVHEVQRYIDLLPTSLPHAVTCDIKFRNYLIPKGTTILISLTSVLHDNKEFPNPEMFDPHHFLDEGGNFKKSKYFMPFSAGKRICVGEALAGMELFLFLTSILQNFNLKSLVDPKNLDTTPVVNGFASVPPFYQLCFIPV
Cytochrome P450 2C19, sequence (P33261 whole entry): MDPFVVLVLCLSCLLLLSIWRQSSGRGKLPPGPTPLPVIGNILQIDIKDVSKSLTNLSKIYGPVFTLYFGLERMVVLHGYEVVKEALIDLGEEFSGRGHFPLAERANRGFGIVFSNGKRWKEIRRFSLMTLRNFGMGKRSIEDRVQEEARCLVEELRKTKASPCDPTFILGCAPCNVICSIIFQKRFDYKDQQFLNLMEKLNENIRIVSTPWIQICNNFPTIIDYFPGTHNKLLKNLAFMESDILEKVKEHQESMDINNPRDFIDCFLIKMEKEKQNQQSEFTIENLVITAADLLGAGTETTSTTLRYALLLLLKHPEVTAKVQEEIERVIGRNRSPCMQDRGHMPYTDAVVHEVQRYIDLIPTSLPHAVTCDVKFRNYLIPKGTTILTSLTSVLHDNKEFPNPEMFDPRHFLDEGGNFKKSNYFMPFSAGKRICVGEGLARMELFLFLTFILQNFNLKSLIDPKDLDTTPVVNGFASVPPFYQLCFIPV

Row | Compound | Ratio (Cytochrome P450 2D6 [1]) | Retention_time (Cytochrome P450 2C19) [min] | Retention_time (Cytochrome P450 2C9) [min] | PB (Cytochrome P450 2D6 [2]) [nmol] | inhibition at 0.25 h, 16 µM (CYP2D6 [3]) [%] | inhibition at 0.25 h, 16 µM (CYP2D6 [4]) [%] | Kd (Cytochrome P450 2D6 [5]) [nM] | inhibition at 0.25 h, 16 µM (CYP2D6 [6]) [%] | inhibition at 0.25 h, 16 µM (CYP2D6 [7]) [%] | PB (Cytochrome P450 2D6 [8]) [nmol] | Retention_time (Cytochrome P450 2D6 [9]) [min] | Ki (Cytochrome P450 2D6 [10]) [nM] | inhibition (INH) (Cytochrome P450 2D6 [11])
1 | CCc1nc(C)c(CN2CCN(c3cc(C(F)(F)F)ccn3)CC2)[nH]1 | 99 |  |  |  |  |  |  |  |  |  |  |  | 
2 | Fc1cnc(N2CCN(Cc3cnc(-c4ccccc4)[nH]3)CC2)nc1 | 3 | 17 | 17 | 3.15 | 15 | 25 | 390 | 90 | 25 | 1.95 | 17 | 550 | 
3 | COc1ccc2c(c1)[C@]13CCCC[C@@H]1[C@H](C2)N(C)CC3 [DEXTROMETHORPHAN] |  |  |  |  |  |  |  |  |  |  |  |  | Active
